Results: PubChem BioAssay
Activity calls are given as the source filed them.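 How the source made its calls, unless noted: active means Her2 level under about 52% in both replicate screens, with viability over 70% of control (limit read from the data); inconclusive means Her2 under the limit in one screen only, or viability under 70%; inactive means Her2 level above the set limit.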

Key:
[1] = Her2 expression decrease, cell viability multiplex – SKBR3 breast tumor cells, AlphaScreen, ATP viability, primary screen (AID 461); details: SKBR3 Her2 protein level, 18-24 h, measured here: SKBR3 viability, ATP luminescence, at 10 µM;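 on Her2 level: lower value means less Her2 protein in the cells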;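 on viability: percent of carrier control wells set as 100% viability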
[2] = molecular target: Receptor tyrosine-protein kinase erbB-2 (Homo sapiens) (UniProt P04626); experiment: as above; details: 18-24 h, at 10 µM, stronger effect = lower value
[3] = reduced viability of SK-BR-3 breast cancer cells – cell-based, 24 h, human, pilot screen (AID 572;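 active means viability at or below 10% of carrier control in both of two separate runs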;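 further: compound exposure lasted between 18 and 24 h rather than exactly 24 h; 100% = carrier-treated control wells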); details: SK-BR-3 viability, CellTiter-Glo luminescence, at 10 µM, stronger effect = lower value
[4] = HUVEC growth inhibition – cell-based, human, primary screen (AID 575;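 active means viability at or below 30% in both replicate assays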;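 further: 100% = median of untreated cell wells with 0.1% DMSO on each plate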); details: HUVEC proliferation, CellTiter-Glo luminescence, 72 h; at 10 µM; stronger effect = lower value
How it was run: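 material = primary HUVEC, no more than 12 passages | input = 1250 cells per well | controls = vehicle and MePR control wells | measured by = CTG luminescence | times = 72 h compound incubation | format = collagen-coated 384-well format | read-out = % viability vs DMSO wells | doses = single 10 µM dose, 0.1% DMSO, from 5x medium stock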

[5] = H69AR cell proliferation blockers – human, duplicate replicates, primary screen (AID 580;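 active means viability at or under a set limit in both replicates, limit being median viability minus 3 SD, cut at about 48% in these data, passing the limit was not always enough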;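 further: 100% = mean luminescence of untreated wells and 0% = no signal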); details: H69AR lung tumor cells viability, ATP luminescence, 72 h; at 10 µM; stronger effect = lower value
[6] = MRP1 drug-resistance reversers in H69AR cells – cell-based, doxorubicin co-treatment, pilot screen (AID 601;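 active means viability loss from added drug above about 55%, and viability with drug at most 40%, in both replicates, limit read from the data, passing the limit was not always enough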); details: CellTiter-Glo, 72 h, at 10 µM; for differential viability (reversal): stronger effect = higher value
[7] = yeast transport mutant growth inhibition pilot in 384-well plates, post-Golgi transport modulator project (AID 636; in the data active means inhibition above about 31%); details: absorbance 615 nm, about 18 h, stronger effect = higher value
[8] = growth suppression of yeast trafficking mutant, preliminary HTS, modulators of trafficking downstream of Golgi apparatus project, 1536-format plate, OD 615 nm (AID 637; in the data active means inhibition above about 30%); details: yeast transport mutant growth, absorbance 615 nm, 18 h; stronger effect = higher value
[9] = H69AR cells + 2 uM doxorubicin, measured here: viability with 2 uM doxorubicin, stronger effect = lower value
[10] = H69AR cells, compound alone cytotoxicity

Sequence of Receptor tyrosine-protein kinase erbB-2 (Homo sapiens) (P04626 whole entry, looked up): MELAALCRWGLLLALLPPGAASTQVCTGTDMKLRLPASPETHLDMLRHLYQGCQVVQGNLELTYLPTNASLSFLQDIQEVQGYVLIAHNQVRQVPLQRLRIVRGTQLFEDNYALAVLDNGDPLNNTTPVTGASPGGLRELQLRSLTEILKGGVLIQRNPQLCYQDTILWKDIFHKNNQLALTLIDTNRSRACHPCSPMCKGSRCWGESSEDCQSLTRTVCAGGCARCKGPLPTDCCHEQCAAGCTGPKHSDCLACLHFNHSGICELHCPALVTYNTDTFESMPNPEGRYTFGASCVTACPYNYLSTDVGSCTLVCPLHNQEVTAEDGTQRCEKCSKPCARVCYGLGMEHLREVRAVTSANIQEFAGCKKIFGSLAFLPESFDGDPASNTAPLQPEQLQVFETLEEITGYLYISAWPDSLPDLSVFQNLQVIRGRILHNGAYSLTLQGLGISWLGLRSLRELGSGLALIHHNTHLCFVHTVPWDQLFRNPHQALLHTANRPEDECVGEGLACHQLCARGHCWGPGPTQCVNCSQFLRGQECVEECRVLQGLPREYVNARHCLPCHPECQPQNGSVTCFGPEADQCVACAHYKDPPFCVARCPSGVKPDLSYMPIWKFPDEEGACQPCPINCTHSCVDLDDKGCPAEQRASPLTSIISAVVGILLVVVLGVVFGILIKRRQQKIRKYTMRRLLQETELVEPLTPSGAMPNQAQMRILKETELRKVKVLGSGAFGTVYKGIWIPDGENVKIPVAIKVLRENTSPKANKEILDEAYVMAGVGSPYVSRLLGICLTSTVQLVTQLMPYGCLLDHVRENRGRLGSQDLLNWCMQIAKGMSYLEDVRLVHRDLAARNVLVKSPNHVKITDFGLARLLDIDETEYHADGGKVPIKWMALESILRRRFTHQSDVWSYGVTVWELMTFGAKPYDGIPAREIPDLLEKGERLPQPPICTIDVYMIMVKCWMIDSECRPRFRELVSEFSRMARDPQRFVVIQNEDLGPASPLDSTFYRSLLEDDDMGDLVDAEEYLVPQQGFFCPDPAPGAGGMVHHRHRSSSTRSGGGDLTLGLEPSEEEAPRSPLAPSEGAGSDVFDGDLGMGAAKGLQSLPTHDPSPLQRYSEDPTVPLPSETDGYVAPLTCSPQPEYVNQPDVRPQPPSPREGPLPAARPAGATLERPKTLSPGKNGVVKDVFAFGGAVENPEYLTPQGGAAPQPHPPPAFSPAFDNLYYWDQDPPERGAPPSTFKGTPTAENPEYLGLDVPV

SMILES	viability [1] [%]	Her2 level [2]	viability [3]	viability [4]	viability [5]	differential viability (reversal) ([6]; H69AR cells + 2 uM doxorubicin)	viability [6, 9] [%]	viability [6, 10] [%]	inhibition [7]	inhibition [8]
CCCCc1c(O)nc(SCCN(C)C)n(-c2ccccc2)c1=O	93.5	110% (inactive)	93.5% (inactive)	99.5% (inactive)	102% (inactive)	2.55% (inactive)	99	102	-1.18% (inactive)	2.62% (inactive)
Cc1cc(C)n2cc(CSCc3ccco3)nc2n1	97	83% (inactive)	97% (inactive)	113% (inactive)	95.2% (inactive)	8.73% (inactive)	86.4	95.2	-7.16% (inactive)	0.83% (inactive)
CCOC(=O)N1CCN(C(=O)Cn2ncn3nc(-c4cccs4)cc3c2=O)CC1	97	136% (inactive)	97% (inactive)	111% (inactive)	90.9% (inactive)	-9.68% (inactive)	101	90.9	1.71% (inactive)	0.33% (inactive)
CCOC(=O)N1CCN(C(=O)CSc2cc(C)nc3c(-c4ccccc4OC)c(C)nn23)CC1	79.5	90% (inactive)	79.5% (inactive)	94% (inactive)	73.3% (inactive)	48.5% (inactive)	24.8	73.3	-0.26% (inactive)	-1.43% (inactive)
COc1ccc(N2C(N)=C(C#N)C(c3cccnc3)C3=C2CC(C)(C)CC3=O)cc1 (stereo not given)	106	90% (inactive)	106% (inactive)	79.5% (inactive)	20.6% (active)	-3% (inactive)	23.6	20.6	-8.9% (inactive)	0.32% (inactive)
CC(=O)N(C)C1(c2nnnn2CCOC(=O)Nc2cccc3ccccc23)CCCC1	119	85.5% (inactive)	119% (inactive)	83.9% (inactive)	87.3% (inactive)	3.21% (inactive)	84.1	87.3	-4.13% (inactive)	5.08% (inactive)
CC(C)CCNC(=O)CCNS(=O)(=O)c1ccc(Cl)cc1	110	95% (inactive)	110% (inactive)	99.7% (inactive)	94.1% (inactive)	-0.295% (inactive)	94.4	94.1	-1.71% (inactive)	-4.03% (inactive)
CCOc1ccccc1NC(=O)NC1CCN(CC(=O)Nc2ccc3c(c2)OCCO3)CC1	119	97% (inactive)	119% (inactive)	73.9% (inactive)	86.8% (inactive)	-7.47% (inactive)	94.3	86.8	-0.39% (inactive)	7.54% (inactive)
CCOC(=O)c1oc2cccc(OC(C)=O)c2c1C	106	82% (inactive)	106% (inactive)	89.9% (inactive)	85.6% (inactive)	-0.89% (inactive)	86.5	85.6	-5.6% (inactive)	3.11% (inactive)
c1ccc(Cn2nnnc2CN2CCN(c3ncccn3)CC2)cc1	99	97.5% (inactive)	99% (inactive)	92.1% (inactive)	100% (inactive)	-0.765% (inactive)	101	100	-3.47% (inactive)	0.98% (inactive)
C/C(NC1CCCC1)=C(/C#N)C(N)=O	108	99% (inactive)	108% (inactive)	116% (inactive)	111% (inactive)	10.3% (inactive)	101	111	-4.21% (inactive)	3.11% (inactive)
N#Cc1ccccc1NC(=O)CSc1nnc(-c2ccccc2)n1-c1ccccc1	81.5	83% (inactive)	81.5% (inactive)	102% (inactive)	30.3% (active)	-63.4% (inactive)	93.8	30.3	1.49% (inactive)	-0.32% (inactive)
O=C(COC(=O)c1cc(-c2ccco2)nc2ccccc12)NCc1ccc2c(c1)OCO2	97	93% (inactive)	97% (inactive)	72.2% (inactive)	96.8% (inactive)	11.3% (inactive)	85.5	96.8	-5.75% (inactive)	-10.3% (inactive)
CCCN(CCC)S(=O)(=O)c1ccc(NS(C)(=O)=O)cc1	110	124% (inactive)	110% (inactive)	98.2% (inactive)	105% (inactive)	6.41% (inactive)	99	105	-1.18% (inactive)	-5.83% (inactive)
COc1cccc(-c2cc(C(F)(F)F)n3ncc(C(=O)O)c3n2)c1	93	87.5% (inactive)	93% (inactive)	117% (inactive)	108% (inactive)	9.06% (inactive)	98.8	108	-3.2% (inactive)	-2.95% (inactive)
CS(=O)(=O)N(CC(=O)O)c1cccc(Cl)c1	95	120% (inactive)	95% (inactive)	115% (inactive)	95.7% (inactive)	-0.88% (inactive)	96.6	95.7	2.11% (inactive)	2.95% (inactive)
CCOC(=O)N1CCN(CC(O)COc2ccccc2C(C)CC)CC1 (stereo not given)	104	92.5% (inactive)	104% (inactive)	99% (inactive)	94.7% (inactive)	1.52% (inactive)	93.2	94.7	31.6% (active)	29.2% (inactive)
Cn1c(=O)c2c(ncn2CC(=O)OCC(=O)NC2CCCc3ccccc32)n(C)c1=O (stereo not given)	98	94% (inactive)	98% (inactive)	110% (inactive)	97.7% (inactive)	5.3% (inactive)	92.4	97.7	-0.68% (inactive)	1.59% (inactive)
Cc1noc(C)c1C(=O)Nc1ccc(Cl)cc1C(F)(F)F	91	86.5% (inactive)	91% (inactive)	84.7% (inactive)	93.1% (inactive)	-0.845% (inactive)	94	93.1	-6.13% (inactive)	3.11% (inactive)
CCOC(=O)N1CCN(C(=O)c2ccc3nc4cc(Cl)ccc4c(=O)n3c2)CC1	91	95% (inactive)	91% (inactive)	96% (inactive)	91.1% (inactive)	2.21% (inactive)	88.8	91.1	-3.07% (inactive)	2.1% (inactive)
COc1ccc(CCNC(=O)C2CC(=O)N(c3ccccc3)C2)cc1OC (stereo not given)	124	99.5% (inactive)	124% (inactive)	89.7% (inactive)	91.5% (inactive)	1.51% (inactive)	90	91.5	-2.47% (inactive)	-1.8% (inactive)
CCC1C(=O)N=C(SCC(=O)Nc2cccc3ccccc23)NC1=O (stereo not given)	112	100% (inactive)	112% (inactive)	106% (inactive)	82.3% (inactive)	-9.84% (inactive)	92.1	82.3	-3.24% (inactive)	0.63% (inactive)
COCCn1c(SCC(=O)Nc2sc(C)c(C)c2C#N)nnc1C(C)C	98	92.5% (inactive)	98% (inactive)	96% (inactive)	89.6% (inactive)	-3.22% (inactive)	92.8	89.6	-0.13% (inactive)	-4.35% (inactive)
Cc1cc(Cl)ccc1OCCCC(=O)NO	80.5	76% (inactive)	80.5% (inactive)	71.3% (inactive)	2.07% (active)	-20.7% (inactive)	22.7	2.07	2.18% (inactive)	3.83% (inactive)
CN(C)C(=O)CSc1nnc([C@H](Cc2c[nH]c3ccccc23)NC(=O)OC(C)(C)C)o1	104	96.5% (inactive)	104% (inactive)	94.9% (inactive)	94.6% (inactive)	0.01% (inactive)	94.6	94.6	-3.68% (inactive)	5.57% (inactive)
Cc1ccc(CN2C(=O)CCC2C(=O)NCC2CCCO2)cc1 (stereo not given)	90	81% (inactive)	90% (inactive)	82.8% (inactive)	103% (inactive)	5.64% (inactive)	97.3	103	-1.45% (inactive)	3.55% (inactive)
CN(C)CCN1C(=O)c2oc3ccc(Cl)cc3c(=O)c2C1c1cccc(Br)c1 (stereo not given)	102	72.5% (inactive)	102% (inactive)	87.9% (inactive)	77.1% (inactive)	2.96% (inactive)	74.2	77.1	-1.17% (inactive)	-5.5% (inactive)
